Source: PubChem BioAssay
Shown are actives, neighbours in structure and some others; about 1.7% of the full set was active somewhere.
LMPTP block: LMPTP (human) inhibition. P24666. recombinant LMPTP-A, OMFP fluorogenic substrate, fluorescence intensity. inhibition, % at 20 µM. hit rate 0.22% among 360,000. AID 651560;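 active = compounds that cut the enzyme signal by at least half of the control window in the single-dose screen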
Target sequence (P24666 whole entry, looked up): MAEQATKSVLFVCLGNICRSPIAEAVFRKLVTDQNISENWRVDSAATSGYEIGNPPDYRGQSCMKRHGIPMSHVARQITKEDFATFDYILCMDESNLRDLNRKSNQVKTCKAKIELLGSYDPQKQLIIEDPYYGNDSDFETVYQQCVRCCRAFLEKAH
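Material: LMPTP-A; amount: 0.625 nM enzyme; doses: single 20 µM dose; times: reaction 50 min, room temperature, dark; technique: fluorescence intensity of OMFP turnover product; benchmarks: no-enzyme and uninhibited controls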
STEP block: STEP (human) phosphatase inhibition; P54829; recombinant STEP, OMFP fluorogenic substrate, fluorescence; inhibition, % at 20 µM; hit rate 0.25% among 360,000;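 active = inhibition at 20 µM, scaled per plate between control wells, above about 37%, limit read from the data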
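Material: STEP (striatal-enriched tyrosine phosphatase) enzyme, cell-free | Medium: 50 mM Bis-Tris pH 6.0 with 2.5 mM DTT and 0.005% Tween 20 | Read-out: Percent inhibition scaled to no-enzyme and uninhibited-enzyme controls, plate-pattern corrected | Signal: Fluorescence read at 480 nm ex / 540 nm em | Times: 20 min reaction, room temperature, in the dark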
Scp1 inh: blocks human Scp-1 phosphatase activity; Recombinant Scp1, phosphopeptide, malachite green phosphate absorbance; inhibition, % at 20 µM; hit rate 0.88% among 340,000; AID 493091;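 active = inhibition above about 50% at 20 µM, limit read from the data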
Target sequence (Q9GZU7 76-261 limits assumed): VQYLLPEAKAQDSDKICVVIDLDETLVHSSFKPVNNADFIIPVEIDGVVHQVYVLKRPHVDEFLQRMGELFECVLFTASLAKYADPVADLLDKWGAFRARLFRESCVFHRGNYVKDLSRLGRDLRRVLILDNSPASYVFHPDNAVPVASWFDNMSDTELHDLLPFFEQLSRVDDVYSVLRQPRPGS
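assay system = SCP-1 phosphatase catalytic domain, residues 76-261 | buffer or medium = 50 mM Tris acetate pH 5.5, 0.005% Tween-20, 10 mM MgCl2 | incubation = enzyme reaction 45 min at room temperature, colour 5 min, stabilisation 30 min | signal = Phosphate-binding colour reagent, absorbance read at 630 nm | measure = % inhibition at 20 µM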
SUMO1-SIM PPI: modulators of human SUMO1-mediated protein-protein interactions | P63165 | SUMO1 binding to a labelled peptide, TR-FRET, 1 h | inhibition, % at 20 µM | hit rate 0.33% among 360,000 | AID 602429; in the data active = inhibition above about 37%
Target sequence (P63165 whole entry, looked up): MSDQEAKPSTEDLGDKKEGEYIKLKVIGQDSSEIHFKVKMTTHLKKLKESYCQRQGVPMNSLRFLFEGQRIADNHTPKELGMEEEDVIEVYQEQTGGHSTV
DNMT1 inh: blocks human DNA methyltransferase DNMT1; P26358; DNMT1 molecular beacon, Hinp1I cleavage, fluorescence; inhibition (reported as % activation of signal), % at 10 µM; hit rate 0.83% among 360,000; in the data active = inhibition above about 50%
Numbers stand for hits; i = inactive; nt = no result given.

SMILES | LMPTP block | STEP block | Scp1 inh | SUMO1-SIM PPI | DNMT1 inh
CCn1c(SCc2nc3sc(C(=O)O)c(C)c3c(=O)[nH]2)nc2ccccc21 | i | i | 65 | 41 | i
Cc1ccc(NC(=O)CSc2nnc3n2CCCCC3)cc1S(=O)(=O)N1CCOCC1 | i | i | nt | i | i
O=C(CSc1ccc(Cl)cc1)c1ccco1 | i | i | 72.9 | i | 97.9
Cc1ccnc(NC(c2cccnc2)c2ccc3cccnc3c2O)c1 (stereo not drawn) | 54 | i | i | i | i
COc1ccc(-c2cc(=O)oc3c(C)c(OCC(=O)Nc4cccnc4)ccc23)cc1 | i | i | i | 41.3 | i
CCc1ccccc1NC(=O)CCS(=O)(=O)c1ccc(Br)cc1 | i | i | i | i | i
COc1ccc(C(=O)Nc2ccc(C(=O)Nc3nccs3)cc2)cc1[N+](=O)[O-] | i | i | i | 54 | i
O=C(Nc1ccc(C2=NCCN2)cc1)c1ccc(C(=O)Nc2ccc(C3=NCCN3)cc2)c([N+](=O)[O-])c1 | 82.4 | i | i | 96.0 | i
CC(=O)Nc1sc2c(c1-c1nc3ccccc3s1)CN(C(C)C)CC2 | i | i | i | i | 78
CS(=O)(=O)c1ccc(C(=O)OCC(=O)NCc2cccs2)cc1[N+](=O)[O-] | i | i | i | i | 70.9
COC(=O)c1cc(C(=O)OC)n(Cc2ccc(Cl)cc2Cl)n1 | i | i | i | i | i
COc1ccc(-c2csc(NC(=S)NC(=O)c3cccs3)n2)cc1OC | i | i | i | 44.5 | i
CCC1CCCCN1CCCNC(=O)COc1cc(=O)n(C)c2ccccc12 (stereo not drawn) | i | i | i | 44 | i
CC(OC(=O)c1ccc(NC(=O)CC#N)cc1)C(=O)Nc1ccc(Oc2ccccc2)cc1 (stereo not drawn) | i | i | nt | 54 | i
O=C(Nc1ccc2nc(-c3ccco3)c(-c3ccco3)nc2c1)N1CCCCCC1 | nt | nt | 88 | nt | nt
Cc1ccc2nc(Cl)c(/C=N/NC(=O)[C@H]3C[C@@H]3c3ccccc3)cc2c1 | i | i | i | 40.1 | i
O=C(O)c1cc(C(=O)O)cc(-c2ccc(/C=c3/sc4nc5ccccc5n4c3=O)o2)c1 | nt | nt | 69.7 | nt | nt
COc1ccc(C(O)c2nc(-c3ccccc3)cs2)cc1 (stereo not drawn) | i | i | nt | i | i
CC(C)(C)OC(=O)NCCCCCNC(=O)c1nc[nH]c1C(=O)NCCCCCNC(=O)OC(C)(C)C | i | i | i | i | i
CCCOc1ccc(Cl)cc1/C=C1/C(=O)ON=C1C | i | i | i | i | i
CCC1(c2ccccc2)NC(=O)N(CC(=O)NCc2ccncc2)C1=O (stereo not drawn) | i | i | i | i | i
O=Nc1ccc(NOC(=O)c2ccccc2Br)cc1 | i | i | i | i | i
COc1cc(F)ccc1-c1cc(C(=O)Nc2ccc(NC(C)=O)cc2)[nH]n1 | i | i | nt | 63 | i
O=C(CCc1nnc2ccc(N3CCC4(CC3)OCCO4)nn12)NCc1ccccc1Cl | i | i | i | i | i
CCOC(=O)c1cccc(NC(=S)N2CCN(c3ncc4c(=O)c(C(=O)O)cn(CC)c4n3)CC2)c1 | 70 | i | i | i | i
SMILES | LMPTP block | STEP block | Scp1 inh | SUMO1-SIM PPI | DNMT1 inh
Cc1sc2nc3c4ccccc4c(NCc4ccco4)nn3c(=O)c2c1C | i | i | i | 75 | i
CSCC[C@H](NC(=O)N1CCn2c1nc1ccccc12)C(=O)NCc1ccccc1 | i | i | i | i | i
CC(=O)c1c2c3c(cccc3n(C)c1=O)C(=O)c1ccccc1-2 | nt | nt | i | nt | nt
CSCCC(NC(=O)c1ccccc1Cl)C(=O)Nc1cccc(S(=O)(=O)N2CCCC2)c1 (stereo not drawn) | i | i | i | i | i
O=C(Cc1ccc(S(=O)(=O)N2CCCC2)s1)N1CCN(c2ccccc2)CC1 | i | i | i | i | i
CC1=C(C(=O)N2CCCCCC2)CC(CC(=O)NCCN2CCOCC2)C(=O)N1CCCN1CCCC1=O (stereo not drawn) | i | nt | nt | i | nt
O=C(NN1C(=O)c2cc(Br)ccc2NC1c1cc(Br)cc(Br)c1O)c1ccncc1 (stereo not drawn) | i | i | i | i | i
CCNc1ccc2noc3c2c1C(=O)c1ccccc1-3 | i | i | i | i | 63
O=C(COC(=O)c1cncc(Br)c1)NC12CC3CC(CC(C3)C1)C2 | i | i | nt | i | i
CCN(CC(=O)Nc1c(F)cccc1F)C(=O)/C=C/c1ccc2ccccc2n1 | 71.0 | 41.7 | 85.9 | 77.3 | 101.8
